Activity calls are given as the source filed them. No cut-off for these calls is given here.
Experiments:
Influenza A virus [1] = assay: Antiviral activity against Influenza A virus (A/WSN/33) infected in MDCK cells assessed as reduction in virus-induced cytopathic effect after 72 hrs by crystal violet-staining based assay; format: functional, organism-based; conditions: A/WSN/1933(H1N1)
In short: (§1)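 Cells seeded at 2 × 10^4/well in E10 (DMEM, 10% FBS), 16–24 h at 37 °C/5% CO2, washed with DPBS, then infected at nine-fold TCID50 with or without serial compound concentrations. Influenza is run in MDCK and enterovirus/rhinovirus in RD. Incubated 72 h, fixed in 4% paraformaldehyde, stained with 0.1% crystal violet, and read for cell density. EC50 = 50% CPE inhibition by Reed–Muench; mean ± S.D. of at least three runs.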

[2] = Cytotoxicity against MDCK cells assessed as cell death after 72 hrs by MTT assay; format: cell-based, Canis lupus familiaris; conditions: dog
In short: (§2)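 MDCK or RD cells at 2 × 10^4/well in E10, overnight at 37 °C/5% CO2, DPBS wash, then exposed to graded compound concentrations for 72 h. MTT added for 3 h, formazan dissolved in DMSO, absorbance read at 570 nm. CC50 (50% cell death) by Reed–Muench.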

[3] = Selectivity ratio of CC50 for MDCK cells to EC50 for Influenza A virus (A/WSN/33); format: toxicity; conditions: dog, read-out: Ratio CC50/EC50
In short: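 SI is calculated as CC50 (MDCK, 72 h MTT) divided by EC50 (72 h crystal-violet CPE assay in MDCK).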

Influenza A virus [4] = assay: Antiviral activity against Influenza A virus (A/WSN/33) infected in MDCK cells assessed as reduction in NP protein distribution to cytoplasm at 10 nM measured after 9 hrs post infection by IF-staining based microscopy; format: functional, organism-based; conditions: A/WSN/1933(H1N1)
In short: (§3)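 MDCK cells grown on coverslips (2 × 10^5/well, 16 h), infected at MOI 0.1 for 1 h, washed, then kept in E0 with test compound (1 or 10 μM) or LMB 10 nM; DMSO 0.05% as mock. Fixed at 9 h pi in 4% paraformaldehyde and immunostained for M1, NP, NS2 or PA (1:50), with Hoechst nuclear stain. Viewed by confocal microscopy at 63×. NP nuclear/cytoplasmic intensity ratio quantified; three independent experiments.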

Influenza A virus [5] = assay: Antiviral activity against Influenza A virus (A/WSN/33) infected in MDCK cells assessed as reduction in NS2 protein distribution to cytoplasm at 10 nM measured after 9 hrs post infection by IF-staining based microscopy; format: functional, organism-based; conditions: A/WSN/1933(H1N1); in short: as §3
Influenza A virus [6] = assay: Antiviral activity against Influenza A virus (A/WSN/33) infected in MDCK cells assessed as reduction in PA protein distribution to cytoplasm at 10 nM measured after 9 hrs post infection by IF-staining based microscopy; format: functional, organism-based; conditions: A/WSN/1933(H1N1); in short: as §3
Influenza A virus [7] = assay: Antiviral activity against Influenza A virus (A/WSN/33) infected in MDCK cells assessed as reduction in M1 protein distribution to cytoplasm at 10 nM measured after 9 hrs post infection by IF-staining based microscopy; format: functional, organism-based; conditions: A/WSN/1933(H1N1); in short: as §3
Influenza A virus [8] = assay: Inhibition of viral protein sub-cellular distribution in Influenza A virus (A/WSN/33) infected in MDCK cells assessed as reduction in NS2 protein distribution to cytoplasm at 10 nM measured after 9 hrs post infection by IF-staining based microscopy; format: functional, organism-based; conditions: A/WSN/1933(H1N1); in short: as §3
Influenza A virus [9] = assay: Inhibition of viral protein sub-cellular distribution in Influenza A virus (A/WSN/33) infected in MDCK cells assessed as reduction in PA protein distribution to cytoplasm at 10 nM measured after 9 hrs post infection by IF-staining based microscopy; format: functional, organism-based; conditions: A/WSN/1933(H1N1); in short: as §3
Influenza A virus [10] = assay: Inhibition of viral protein sub-cellular distribution in Influenza A virus (A/WSN/33) infected in MDCK cells assessed as reduction in M1 protein distribution to cytoplasm at 10 nM measured after 9 hrs post infection by IF-staining based microscopy; format: functional, organism-based; conditions: A/WSN/1933(H1N1); in short: as §3
MDCK [11] = assay: Inhibition of CRM1 in MDCK cells infected with Influenza A virus (A/WSN/33) assessed as reduction in CRM1-mediated viral protein nuclear export by measuring reduction in NP protein distribution to cytoplasm at 10 nM measured after 9 hrs post infection by IF-staining based microscopy; format: cell-based; conditions: Canis lupus familiaris; in short: as §3
[12] = Cytotoxicity against human RD cells assessed as cell death after 72 hrs by MTT assay; format: cell-based; in short: as §2
Influenza A virus [13] = assay: Antiviral activity against Influenza A virus A/TW/3446/02 (H3N2) infected in MDCK cells after 72 hrs by crystal violet-staining based assay; format: functional, organism-based; in short: as §1
Influenza A virus [14] = assay: Antiviral activity against pandemic Influenza A virus A/TW/2235/09 (H1N1) SO4 infected in MDCK cells after 72 hrs by crystal violet-staining based assay; format: functional, organism-based; conditions: A/TW/2235/09 (H1N1) SO4, MDCK; in short: as §1
[15] = Selectivity ratio of CC50 for MDCK cells to EC50 for pandemic Influenza A virus A/TW/2235/09 (H1N1) SO4; format: toxicity; conditions: dog, read-out: Ratio CC50/EC50
In short: (§4)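 MDCK cells (2 × 10^4/well, E10, 16–24 h) infected at nine-fold TCID50 with compound for 72 h, 37 °C, 5% CO2. Cells were fixed in 4% paraformaldehyde and stained with crystal violet; EC50 is from Reed–Muench. For CC50, cells had compound alone for 72 h, then MTT 3 h, DMSO, A570, Reed–Muench. SI = CC50/EC50; three independent experiments.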

[16] = Selectivity ratio of CC50 for MDCK cells to EC50 for Influenza A virus A/TW/3446/02 (H3N2); format: toxicity; conditions: dog, read-out: Ratio CC50/EC50; in short: as §4
Enterovirus A71 = assay: Antiviral activity against Enterovirus A71 TW/4643/1998 infected in human RD cells after 72 hrs by crystal violet-staining based assay; format: functional, organism-based; conditions: Enterovirus A, TW/4643/1998, RD; in short: as §1
enterovirus D68 = assay: Antiviral activity against Enterovirus D68 TW/2795/2014 clade B3 infected in human RD cells after 72 hrs by crystal violet-staining based assay; format: functional, organism-based; conditions: Enterovirus D, TW/2795/2014 clade B3, RD; in short: as §1
[17] = Selectivity ratio of CC50 for human RD cells to EC50 for Enterovirus A71 TW/4643/1998; format: toxicity; conditions: read-out: Ratio CC50/EC50
In short: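 RD cells (2 × 10^4/well, DMEM 10% FBS, 16–24 h) infected with enterovirus at nine-fold TCID50 with compound, 72 h, 37 °C, 5% CO2. Cells were fixed in 4% paraformaldehyde, stained with 0.1% crystal violet, and EC50 taken by Reed–Muench. CC50 came from 72 h exposure of uninfected RD cells, MTT 3 h, A570, Reed–Muench. SI = CC50/EC50; three independent experiments.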

Enterovirus [18] = assay: Antiviral activity against Rhinovirus 71803 infected in human RD cells after 72 hrs by crystal violet-staining based assay; format: functional, organism-based; conditions: Enterovirus, 71803, RD; in short: as §1
Enterovirus [19] = assay: Antiviral activity against Rhinovirus 71903 infected in human RD cells after 72 hrs by crystal violet-staining based assay; format: functional, organism-based; conditions: Enterovirus, 71903, RD; in short: as §1
[20] = biological target: Hemagglutinin (Influenza A virus) (UniProt B4URE7); assay: Inhibition Influenza A virus (A/WSN/33) HA infected in guinea pig RBC assessed as reduction in hemagglutination at serial dilution from 50 uM after 1 hr by HAI assay; conditions: Influenza A virus (A/WSN/1933(H1N1))
In short: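 Virus titrated on 0.5% guinea pig RBCs to define 1 HA unit; 4 HA units used. Compound two-fold serially diluted from 50 µM and mixed with virus for 30 min at room temperature, or tested without virus for direct agglutination. 0.5% RBCs then added and agglutination scored after 1 h. DMSO/RBC-only and virus-only controls included.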

Influenza A virus [21] = assay: Antiviral activity against Influenza A virus (A/WSN/33) infected in MDCK cells at 1 uM added at -1 hrs to 9 hrs post infection and measured after 9 hrs by plaque assay; format: functional, organism-based; conditions: A/WSN/1933(H1N1)
In short: (§5)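 MDCK monolayers exposed to compound (1 or 10 μM) over windows of −3, −1, 0, 3 or 6 to 9 h pi. A/WSN/33 adsorbed at MOI 0.1 from −1 to 0 h, then removed with a PBS wash. Supernatant taken at 9 h pi and titred by plaque assay, normalised to virus-only (100%). Average of three independent experiments.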

MDCK [22] = assay: Inhibition of CRM1 in MDCK cells infected with Influenza A virus (A/WSN/33) assessed as reduction in CRM1-mediated viral protein nuclear export by measuring reduction in NP protein distribution to cytoplasm at 1 uM measured after 9 hrs post infection by IF-staining based microscopy; format: cell-based; conditions: Canis lupus familiaris; in short: as §3
Influenza A virus [23] = assay: Inhibition of viral protein sub-cellular distribution in Influenza A virus (A/WSN/33) infected in MDCK cells assessed as reduction in M1 protein distribution to cytoplasm at 1 uM measured after 9 hrs post infection by IF-staining based microscopy; format: functional, organism-based; conditions: A/WSN/1933(H1N1); in short: as §3
Influenza A virus [24] = assay: Antiviral activity against Influenza A virus (A/WSN/33) infected in MDCK cells at 1 uM added at 3 hrs to 9 hrs post infection and measured after 9 hrs by plaque assay; format: functional, organism-based; conditions: A/WSN/1933(H1N1); in short: as §5

Sequence of Hemagglutinin (Influenza A virus) (B4URE7 as listed by the source): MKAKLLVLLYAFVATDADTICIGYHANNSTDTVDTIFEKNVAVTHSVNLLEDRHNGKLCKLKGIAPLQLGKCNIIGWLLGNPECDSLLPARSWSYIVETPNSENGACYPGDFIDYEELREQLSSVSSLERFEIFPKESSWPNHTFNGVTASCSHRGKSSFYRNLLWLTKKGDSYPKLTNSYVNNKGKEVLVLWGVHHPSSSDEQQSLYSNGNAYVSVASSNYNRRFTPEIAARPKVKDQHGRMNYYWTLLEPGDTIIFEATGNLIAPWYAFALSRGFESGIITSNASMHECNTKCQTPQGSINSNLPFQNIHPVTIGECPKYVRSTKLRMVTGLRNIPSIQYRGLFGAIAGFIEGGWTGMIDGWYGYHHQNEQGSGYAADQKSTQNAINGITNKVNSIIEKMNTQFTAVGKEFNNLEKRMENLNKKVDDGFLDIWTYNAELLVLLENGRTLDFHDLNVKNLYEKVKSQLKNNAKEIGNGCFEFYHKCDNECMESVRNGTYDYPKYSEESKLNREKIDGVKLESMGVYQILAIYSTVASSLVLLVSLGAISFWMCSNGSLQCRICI

| Structure (SMILES) | EC50 (Influenza A virus [1]) [µM] | CC50 at 72 h [2] [µM] | selectivity ratio [3] | further results |
| --- | --- | --- | --- | --- |
| C=C(CC(=O)NCc1ccc(F)cc1F)C(=O)NCc1ccc(F)cc1F | > 50 | > 110 |  |  |
| C=C(CC(=O)Nc1cc(F)ccc1F)C(=O)Nc1cc(F)ccc1F | 1.26 | 32.8 | 26 |  |
| C=C(CC(=O)Nc1ccc(F)cc1F)C(=O)O | > 50 | > 110 |  |  |
| C=C(CC(=O)Nc1cc(Cl)ccc1F)C(=O)Nc1cc(Cl)ccc1F | 0.18 | 19.9 | 111 |  |
| O=C(/C=C\n1cnc(-c2cc(C(F)(F)F)cc(C(F)(F)F)c2)n1)NNc1ccccn1 [VERDINEXOR] | 3.28 | 31.8 | 9.69 |  |
| C=C(CC(=O)Nc1ccc(C(F)(F)F)cc1F)C(=O)O | > 50 | > 110 |  |  |
| C=C(CC(=O)Nc1ccc(OC)cc1F)C(=O)Nc1ccc(OC)cc1F | 31 | > 110 | > 3 |  |
| C=C(CC(=O)Nc1ccc(Br)cc1Br)C(=O)Nc1ccc(Br)cc1Br | 41.6 | > 110 | > 2 |  |
| C=C(CC(=O)Nc1cc(F)ccc1C(F)(F)F)C(=O)O | > 50 | > 110 |  |  |
| C=C(CC(=O)Nc1ccccc1C(F)(F)F)C(=O)O | > 50 | > 110 |  |  |
| C=C(CC(=O)Nc1ccc(F)cc1C(F)(F)F)C(=O)O | > 50 | > 110 |  |  |
| CCC(=C/[C@H](C)C/C=C/C(C)=C/[C@@H](C)C(=O)[C@@H](C)[C@H](O)[C@@H](C)C/C(C)=C/C(=O)O)/C=C/[C@@H]1OC(=O)C=C[C@@H]1C [LEPTOMYCIN B] | 0.18 | > 0.88 | > 4 | Activity (Influenza A virus [4]): Active; Activity (Influenza A virus [5]): inactive; Activity (Influenza A virus [6]): inactive; Activity (Influenza A virus [7]): inactive; inhibition (Influenza A virus [8]): inactive; inhibition (Influenza A virus [9]): inactive; inhibition (Influenza A virus [10]): inactive; inhibition (MDCK [11]): Active |
| C=C(CC(=O)Nc1ccc(C(F)(F)F)cc1F)C(=O)Nc1ccc(C(F)(F)F)cc1F | 0.14 | > 110 | > 785 | CC50 at 72 h [12]: 9.31 µM; EC50 (Influenza A virus [13]): 0.96 µM; EC50 (Influenza A virus [14]): 1.62 µM; selectivity ratio [15]: > 67; selectivity ratio [16]: > 114; EC50 (Enterovirus A71): 6.69 µM; EC50 (enterovirus D68): > 50 µM; selectivity ratio [17]: 1; EC50 (Enterovirus [18]): > 50 µM; EC50 (Enterovirus [19]): > 50 µM; inhibition [20]: inactive; Activity (Influenza A virus [21]): Active; inhibition (MDCK [22]): Active; inhibition (Influenza A virus [23]): inactive; Activity (Influenza A virus [24]): Active |

Source: ChEMBL document CHEMBL4316597, “Design, Synthesis, and Biological Evaluation of Itaconic Acid Derivatives as Potential Anti-Influenza Agents” (J Med Chem, 2019)
